Results: PubChem BioAssay AID493091 (Sanford-Burnham Center for Chemical Genomics, 2011)
In all, about 340,000 compounds went through this assay and about 3,000 (0.88%) were called active.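 The calls were made as follows: active = inhibition above about 50% at 20 µM (limit read from the data); inactive = the rest.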 Only a selection was taken, and actives are over-represented in it overall.

Target: Carboxy-terminal domain RNA polymerase II polypeptide A small phosphatase 1 (Homo sapiens) (UniProt Q9GZU7)
Sequence (Q9GZU7 76-261 limits assumed): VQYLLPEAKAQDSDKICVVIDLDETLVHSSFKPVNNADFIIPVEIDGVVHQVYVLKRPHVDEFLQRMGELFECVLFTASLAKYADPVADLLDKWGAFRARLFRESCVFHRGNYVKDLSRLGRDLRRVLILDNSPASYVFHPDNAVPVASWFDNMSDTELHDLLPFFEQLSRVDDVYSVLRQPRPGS
Experiment: Scp-1 phosphatase inhibitors, primary screen, biochemical, colorimetric, uHTS (AID 493091);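 also: plate controls were DMSO wells with enzyme for no effect and wells lacking enzyme for full effect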
Conditions: Recombinant Scp1, phosphopeptide, malachite green phosphate absorbance; at 20 µM; hits give high values
Procedure, shortened: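 Times: enzyme reaction 45 min at room temperature, colour 5 min, stabilisation 30 min. Material: SCP-1 catalytic fragment, aa 76-261. Medium: Acidic Tris acetate buffer with magnesium and detergent. Signal: colorimetric free-phosphate detection, absorbance 630 nm. Read-out basis: % inhibition of SCP-1 phosphate liberation. Reagent: Phosphorylated 17-residue peptide substrate.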

inhibition, active:
Cc1cc(/C=C2\SC(=O)N(C)C2=O)c(C)n1-c1cccc(C(=O)O)c1 54.7%, CCOc1ccccc1/C=c1\sc2nc(-c3ccco3)nn2c1=O 78%, N#CC1=C(SCc2ccccc2)NC(=O)C(C#N)C12CCCC2 (configuration not stated) 68.9%, COc1ccc(Cc2nnc(NC(=O)Cc3cccs3)s2)cc1 87%, N#Cc1ccccc1CN1C(=O)S/C(=C/c2cccn2-c2cccc(C(=O)O)c2)C1=O 70.5%, C[C@H](CO)N1C[C@H](C)[C@H](CN(C)C(=O)Nc2ccc(C(F)(F)F)cc2)Oc2c(NC(=O)c3ccncc3)cccc2C1=O 88%, O=C(NN=Cc1ccccc1O)NN=Cc1ccccc1O 85.7%, Cc1cc(C(=O)OCC(=O)NCc2ccco2)c(C)n1-c1ccccc1 73.1%, CN(C(=O)COC(=O)c1cc(-c2ccco2)nc2ccccc12)C1CCS(=O)(=O)C1 (configuration not stated) 88.8%, Cc1ccc(Cc2nnc(SCC(=O)Nc3ccc(C)cc3C)[nH]c2=O)cc1 53.8%, Cc1oc2c(C)c3oc(=O)c(CC(=O)N[C@@H](CC(C)C)C(=O)N[C@@H](Cc4ccccc4)C(=O)O)c(C)c3cc2c1C 88%, O=C(c1ccc2c(c1)OCO2)N1CCNc2ccccc2C1 54.2%, CC(C)c1ccc(NC(=S)NNc2ccc(Cl)c(C(=O)O)c2)cc1 54.9%, COc1ccc(Cl)cc1NC(=O)CCS(=O)(=O)c1ccc(Br)cc1 94.5%, COc1cc(/C=C/C2=CC(C)(C)NC(=S)N2)cc(OC)c1OC 83.9%, COc1cccc2sc(N(CCCN(C)C)C(=O)C(c3ccccc3)c3ccccc3)nc12 59.4%, C=C1c2c(Cl)ccc(O)c2C(O)=C2C(=O)[C@]3(O)C(O)=C(C(N)=O)C(=O)[C@@H](N(C)C)[C@@H]3[C@@H](O)C12 (some centres not stated) 65.5%, O=C(CCS(=O)(=O)c1ccc(Br)cc1)NCCc1ccc(Cl)cc1 80%, O=C(Nc1cccc(F)c1)[C@@H]1CCCN1 67.8%, Cc1ccnc(-n2sc3ccccc3c2=O)n1 70.8%

inhibition, inactive:
O=C(CNC(=O)c1ccc(Br)o1)Nc1ccccc1 -5.1%, CC(=O)NNC(=O)c1csc(Cc2c(Cl)sc3ccc(Cl)cc23)n1 -4.25%, CCOc1ccc(S(=O)(=O)N/N=C(\C)c2ccc(Cl)c(Cl)c2Cl)cc1 -6.85%, Cc1ccsc1-c1nc(CSCC(=O)NCCN2CCCC2)c(C)o1 -6.12%, COc1c(Br)cc2c(C)c(C(=O)N3CCOCC3)oc2c1Br -4.18%, C=CCOc1ccc(/C=C/C(=O)OCC(=O)NC2CCCCCC2)cc1 22%, O=C1N/C(=C/c2cccn2-c2ccccc2)C(=O)N1c1cccc(Cl)c1 -4.36%, O=C(CSc1ccc(/C=N/NC(=O)c2cccc(F)c2)o1)Nc1ccccc1 -3.74%, CC1CCCCC1NC(=O)C1CCCN1S(=O)(=O)c1cccc2nsnc12 (configuration not stated) -9.08%, Cc1cc(/C=C2\SC(=Nc3ccc(N4CCOCC4)cc3)N(C)C2=O)c(C)n1-c1cccnc1 -4.38%, C=CCOc1ccc(/C=C/C(=O)OCC(=O)NC(C)c2ccc(F)cc2)cc1 (configuration not stated) 1.27%, CCN(CC)c1ccc([N+](=O)[O-])cc1C(=O)O -4.84%, Cc1ccc2c(c1)C(c1ccccc1)N(C(=O)c1ccc(S(=O)(=O)N3CCOCC3)cc1)CC(=O)N2 (configuration not stated) -1%, O=C(N/N=C/c1ccc(Br)o1)c1cncc(Br)c1 0.65%, CN(c1ccccc1)S(=O)(=O)c1ccc(Cl)c(C(=O)OCC(=O)N2CCOCC2)c1 -10.4%, COc1ccc(/C=C/CN2CCCC(C(=O)c3cc(F)ccc3F)C2)cc1 (configuration not stated) -4.6%, COc1ccc2cc(C3=CC(=O)C[C@H](c4ccc5c(c4)OCO5)C3)ccc2c1 -11%, O=C1CCC/C=C\C[C@@H](CC(=O)N(CCO)Cc2ccccc2)C(=O)NCCO1 -0.23%, COC(=O)c1ccc(SCc2ccccc2)nc1 -6.97%, COc1ccc(OCC(=O)NNC(=O)C2CCC2)cc1 0.44%, CCOC(=O)c1oc2c(CN3CCN(CCO)CC3)c(O)c(CC)cc2c(=O)c1-c1nc2ccccc2s1 -2.5%, O=C(CCC1CCCN(C(=O)Cc2ccc(F)cc2)C1)N1CCN(c2ccccn2)CC1 (configuration not stated) -6.06%, COc1ccc(Cc2nnc(NS(=O)(=O)Cc3ccccc3)s2)cc1 -2.23%, O=C(Nc1cc2c3c(c1)CC(=O)N3CCC2)c1ccccc1F -6.14%, COc1ccccc1OCCCCCCN1CCN(C)CC1 -4.32%, CCOC(=O)c1cnn(Cc2ccccc2Cl)c1N -4.87%, CCOC(=O)c1cc2occc2n1CC(=O)N1CCN(C(=O)c2ccco2)CC1 -2.95%, CC1CCC(NC(=O)CNC(=O)c2ccc3ccccc3c2)CC1 (configuration not stated) -3.85%, COCCCn1c(SCC(=O)NC2CCCC2)nnc1-c1ccccc1 -9.75%, CN(CC(=O)NCCc1ccccn1)S(=O)(=O)c1ccc(Cl)cc1 -6.06%, O=C(CNC(=O)c1n[nH]c2ccccc12)Nc1cc(Cl)ccc1Cl 5.8%, Cc1nn2c3cc(N4CCOCC4)ccc3nc2c2ccccc12 7.49%, Cc1nnc(SCC2=C(C(=O)O)N3C(=O)C(NC(=O)Cn4nc(C)c(Cl)c4C)C3SC2)s1 (configuration not stated) 14.4%, CCCOc1ccc(C(=O)C(CCC(CNCC)C(=O)c2ccc(OCCC)cc2)CNCC)cc1 (configuration not stated) 10.4%, Cc1ccc(C(=O)NNC(=O)c2ccc3c(c2)OCCO3)cc1 -11.5%, CC(NC(=O)COc1ccc(-c2ccccc2)cc1)C1CCCO1 (configuration not stated) -2.02%, O=C(OCC(=O)N1CCN(C(=O)c2ccco2)CC1)c1ccc(Cl)c(Cl)c1 -3.89%, CCNc1ccc(C(=O)OCC(=O)N2c3ccccc3NC(=O)C2(C)C)cc1[N+](=O)[O-] -9.83%, O=C(CN1CCN(c2ccc(Cl)cc2)CC1)NCc1cccs1 3.78%, CN(CC(=O)Nc1ccc(F)c(F)c1F)C(=O)Cn1cnc2c1c(=O)n(C)c(=O)n2C -3.89%, CN(C)c1nc2n(c(=O)n1)CCO2 1.74%, CC1CC(C)CN(C/C=C/c2ccccc2[N+](=O)[O-])C1 (configuration not stated) -6.48%, Cc1ccc(CN2CCN(Cc3cn(C)nc3-c3ccccc3)CC2CCO)o1 (configuration not stated) -12.6%, Cc1nc([N+](=O)[O-])cn1CC(=O)Nc1ccc2c(c1)OCO2 -4.74%, CC1(C)CC(CNCCC(c2ccc(F)cc2)c2ccco2)CCO1 (configuration not stated) -5.21%, CCOC(=O)C(=Cc1ccccc1OC)C(=O)OCC -0.82%, COc1ccc(OC)c(S(=O)(=O)NCCC(C)C)c1 -1.08%, CC(C)(C)c1cc(P(=O)(c2ccccc2)c2ccccc2)ccc1O 4.5%, Cc1ccc(OCCNC(=O)c2cccc(S(=O)(=O)N3CCN(Cc4ccccc4)CC3)c2)cc1 -10.4%, CCN(CC)S(=O)(=O)c1ccc(N2CCOCC2)c(NC(=O)C2COc3ccccc3O2)c1 (configuration not stated) -9.66%, Cc1cccc(NC(=O)c2cc(N3C(=O)CCC3=O)ccc2Cl)n1 -6.1%, COc1cccc(NC(=O)CN(C)C(=O)/C=C/c2cn(-c3ccccc3)nc2-c2cccs2)c1 -11.8%, O=C(Nc1cccnc1Oc1ncnc2cc(Cl)ccc12)c1ccc(F)cc1 -6.88%, NNC(=O)C1CC(O)CN1S(=O)(=O)c1ccc(Cl)cc1 (configuration not stated) -8.23%, CC(=O)c1cccc(NC(=O)C2COc3ccccc3O2)c1 (configuration not stated) -3.69%, O=C(NCc1cccc(Cl)c1)C1CCN(c2nnc(N3CCCC3=O)s2)CC1 -6.55%, C/C=C(/C)C(=O)Nc1cccc(C2=NOC3(C2)C[C@@H](C(N)=O)N(C(=O)C2(C)CC2)C3)c1 (some centres not stated) -2.33%, Nc1ccccc1SC(C[N+](=O)[O-])c1ccccc1 (configuration not stated) 2.72%, N#CC1=C(SCc2ccc(C#N)cc2)N=C(N)C(c2nc(-c3ccccc3)cs2)C12CCCCC2 (configuration not stated) -1.99%, Cn1nc(C(C)(C)C)c([N+](=O)[O-])c1C(N)=O -0.65%, CC1=CC(C)(C)N(C(=O)CSc2nnc(-c3ccccc3)o2)c2ccc(C)cc21 -2.74%, S=C(NCc1ccco1)NCc1ccccc1Cl -4.7%, COc1cccc(CNCc2ccc3c(c2)OCO3)c1 -9.52%, COc1ccc(S(=O)(=O)N(C)C[C@@H]2Oc3ccc(NC(=O)Nc4c(C)noc4C)cc3C(=O)N([C@H](C)CO)C[C@@H]2C)cc1 21.7%, O=C(NCCN1C(=O)S/C(=C\c2cccnc2)C1=O)c1cccc(OC(F)F)c1 -7.82%, CCOC(=O)CCCCCC(=O)Nc1ccc2c(c1)CC(=O)N([C@@H](C)CO)C[C@H](C)[C@@H](CN(C)Cc1ccccc1)O2 -4.43%, Cc1ccc(S(=O)(=O)c2c[nH]c3ccc(Cl)cc3c2=O)cc1 30.5%, O=C(N/N=C/c1ccc(Cl)c(Cl)c1)c1ccc2nc[nH]c2c1 2.5%, Cc1ccc(S(=O)(=O)/N=S(\C)C(C)C)cc1 (configuration not stated) -1%, Clc1ccc(CSc2nnc3c(n2)[nH]c2ccccc23)cc1 -4.5%, CCCCNc1nc2ccccc2nc1NS(=O)(=O)c1cccs1 -7.43%, N/C(=N\OC(=O)c1ccc2c(c1)OCO2)c1ccc(Br)cc1 -3.74%
